Active and inactive are the calls of the source.
Columns and labels:
Mus musculus [1] = species on record: Mus musculus; assay: Neuroprotective activity against kainate-induced cell death in mouse primary motor neurons by MTT assay; type: functional
Mus musculus [2] = species on record: Mus musculus; assay: Neuroprotective activity against kainate-induced cell death in mouse primary motor neurons by caspase activation method; type: functional
Cortical neurone [3] = assay: Neuroprotective activity against kainate-induced cell death in mouse primary cortical neurons by caspase activation method; type: functional, cell-based
Cortical neurone [4] = assay: Neuroprotective activity against kainate-induced cell death in mouse primary cortical neurons by cell counting method; type: functional, cell-based
Mus musculus [5] = species on record: Mus musculus; assay: Neuroprotective activity against kainate-induced cell death in mouse primary motor neurons by cell counting method; type: functional
Cortical neurone [6] = assay: Toxicity in mouse primary cortical neurons assessed as MAP2 loss by fluorescence assay; type: cell-based
Outline: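 MAP2 immunostaining of dendritic processes in mouse primary cortical neurons, with cell-profile perimeter measured by image analysis.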

Cortical neurone [7] = assay: Neuroprotective activity against kainate-induced cell damage in mouse primary cortical neurons assessed as reduction in kainate-induced neurofilament loss by measuring increase in MAPK level at 1 uM pretreated followed by kainate challenge measured after 18 hrs by fluorescence assay; type: functional, cell-based; settings: in the assay text read “MAP2” for “MAPK”
Outline: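 Mouse primary cortical neurons cultured as previously described; dendritic processes stained with anti-MAP2 antibody. Cell-profile perimeter measured by image analysis, each condition normalized to kainate-only.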

Cortical neurone [8] = assay: Neuroprotective activity against kainate-induced cell death in mouse primary cortical neurons by MTT assay; type: functional, cell-based
Cortical neurone [9] = assay: Neuroprotective activity against kainate-induced cell damage in mouse primary cortical neurons assessed as reversal of kainate-induced reduction in calcium flux by fura-2-AM dye based fluorescence assay; type: functional
Outline: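 Mouse primary cortical neurons loaded with fura-2AM for 45 min, washed, then depolarized with 10 mM KCl to drive Ca2+ entry through voltage-gated calcium channels. Flux read on a plate-based system.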

Mus musculus [10] = species on record: Mus musculus; assay: Neuroprotective activity against kainate-induced cell damage in mouse primary motor neurons assessed as reversal of kainate-induced neuronal length preceding cell death at […] by fluorescence assay; type: functional
Outline: (§1)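 Mouse primary motor neurons, fixed after treatment and stained with SMI-32 for neurofilaments, then fluorescently imaged. Sholl analysis counted process intersections at each 100 μm radius from the cell centre. Ten cells per condition, three independent experiments, data pooled.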

Rattus norvegicus = assay: Protection against glutamate-induced seizures in ip dosed Sprague-Dawley rat pretreated for 30 mins followed by glutamate challenge and measured for 30 mins; type: functional
Mus musculus [11] = species on record: Mus musculus; assay: Neuroprotective activity against kainate-induced cell damage in mouse primary motor neurons assessed as reversal of kainate-induced neuronal length preceding cell death at 500 nM by fluorescence assay; type: functional; outline: as §1
Mus musculus [12] = species on record: Mus musculus; assay: Neuroprotective activity against kainate-induced cell damage in mouse primary motor neurons assessed as reversal of kainate-induced neuronal length preceding cell death by fluorescence assay; type: functional; outline: as §1

Structure (SMILES)	Activity (Mus musculus [1])	Activity (Mus musculus [2])	Activity (Cortical neurone [3])	Activity (Cortical neurone [4])	Activity (Mus musculus [5])	Activity (Cortical neurone [6])	Activity (Cortical neurone [7])	Activity (Cortical neurone [8])	Activity (Cortical neurone [9])	Activity (Mus musculus [10])	ED50 (Rattus norvegicus) [mg/kg]	Activity (Mus musculus [11])	Activity (Mus musculus [12])
COC(=O)c1ccc(-c2cn(CCn3c(=N)sc4cc(OC(F)(F)F)ccc43)nn2)cc1	inactive	inactive	inactive	inactive	inactive	Toxic	inactive	inactive	Active				
Nc1nc2ccc(OC(F)(F)F)cc2s1 [RILUZOLE]	inactive	inactive	inactive	inactive	inactive		inactive	inactive		Active	3.2		
N=c1sc2cc(OC(F)(F)F)ccc2n1CCn1cc(-c2ccncc2)nn1	inactive	inactive	inactive	inactive	inactive		Active	inactive	Active			Active	
N=c1sc2cc(OC(F)(F)F)ccc2n1CCN1CCN(c2ccccc2)CC1											3.5		
N=c1sc2cc(OC(F)(F)F)ccc2n1CCN1CCC(c2ccccc2)CC1											3		
CCc1ccc(-c2cn(CCn3c(=N)sc4cc(OC(F)(F)F)ccc43)nn2)cc1	inactive	inactive	inactive	inactive	inactive		Active	inactive	Active				inactive
